Legend:
[1] = Cytotoxicity against human HL60 cells assessed as cell growth inhibition at 50 uM after 48 hrs by MTT assay; type: functional; settings: HL-60, 48 h, read-out: GI
Outline: (§1)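 HL-60 suspension cells, 1.5 × 10^4 per well, grown at 37 °C in 5% CO2 with 10% FCS. Treated 48 h with compound in DMSO (vehicle <0.2% v/v). MTT added 3 h before the end. Formazan dissolved in DMSO and read at 570 nm (reference 620 nm). % growth inhibition computed against untreated cells; IC50 taken from the concentration series.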

[2] = Cytotoxicity against human HL60 cells assessed as cell growth inhibition at 30 uM after 48 hrs by MTT assay; type: functional; settings: HL-60, 48 h, read-out: GI; outline: as §1
[3] = Cytotoxicity against human MIAPaCa2 cells assessed as cell growth inhibition at 30 uM after 48 hrs by MTT assay; type: functional; settings: MIA PaCa-2, 48 h, read-out: GI
Outline: (§2)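 Adherent lines at 70–75% confluence, grown at 37 °C in 5% CO2 with 10% FCS. Exposed 48 h to compound in DMSO (vehicle <0.2% v/v). MTT dye added 3 h before termination; formazan dissolved in DMSO, OD 570 nm with 620 nm reference. Growth inhibition expressed as % of untreated; IC50 taken from the dose series.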

[4] = Cytotoxicity against human MIAPaCa2 cells assessed as cell growth inhibition at 50 uM after 48 hrs by MTT assay; type: functional; settings: MIA PaCa-2, 48 h, read-out: GI; outline: as §2
[5] = Cytotoxicity against human PC3 cells assessed as cell growth inhibition at 30 uM after 48 hrs by MTT assay; type: functional; settings: PC-3, 48 h, read-out: GI; outline: as §2
[6] = Cytotoxicity against human PC3 cells assessed as cell growth inhibition at 50 uM after 48 hrs by MTT assay; type: functional; settings: PC-3, 48 h, read-out: GI; outline: as §2
[7] = Cytotoxicity against human HepG2 cells assessed as cell growth inhibition at 30 uM after 48 hrs by MTT assay; type: functional; settings: HepG2, 48 h, read-out: GI; outline: as §2
[8] = Cytotoxicity against human HepG2 cells assessed as cell growth inhibition at 50 uM after 48 hrs by MTT assay; type: functional; settings: HepG2, 48 h, read-out: GI; outline: as §2
[9] = Cytotoxicity against human LS180 cells assessed as cell growth inhibition at 30 uM after 48 hrs by MTT assay; type: functional; settings: LS180, 48 h, read-out: GI; outline: as §2
[10] = Cytotoxicity against human LS180 cells assessed as cell growth inhibition at 50 uM after 48 hrs by MTT assay; type: functional; settings: LS180, 48 h, read-out: GI; outline: as §2
[11] = Lipophilicity, log P of the compound; type: physicochemical; settings: octanol/water
[12] = Aqueous solubility of the compound at pH 7; type: physicochemical

SMILES | inhibition of growth at 50 µM [1] | inhibition of growth at 30 µM [2] | inhibition of growth at 30 µM [3] | inhibition of growth at 50 µM [4] | inhibition of growth at 30 µM [5] | inhibition of growth at 50 µM [6] | inhibition of growth at 30 µM [7] | inhibition of growth at 50 µM [8] | inhibition of growth at 30 µM [9] | inhibition of growth at 50 µM [10] | logP [11] | solubility [12]
COc1ccc(/C=C/C(=O)c2ccc(OCCO[C@H]3O[C@@H]4O[C@@]5(C)CC[C@H]6[C@H](C)CC[C@@H]([C@H]3C)[C@@]46OO5)cc2)c(OC)c1 | 85.7% | 83.5% | 24.8% | 41.7% | 38.2% | 46.9% | 18.2% | 25.1% | 27.5% | 29.6% | 5.34 to 7.45 | < 10 µg/mL
C[C@H]1[C@@H](OCCOc2ccc(/C=C/C(=O)c3cc4ccccc4o3)cc2)O[C@@H]2O[C@@]3(C)CC[C@H]4[C@H](C)CC[C@@H]1[C@@]24OO3 | 88.7% | 84.6% | 52.4% | 62.3% | 42.5% | 48.5% | 29.9% | 32% | 37.6% | 43.6% | 5.34 to 7.45 | < 10 µg/mL
CCOc1cc(/C=C/C(=O)c2ccc(OCCO[C@H]3O[C@@H]4O[C@@]5(C)CC[C@H]6[C@H](C)CC[C@@H]([C@H]3C)[C@@]46OO5)cc2)ccc1O | 84.1% | 80.8% | 49.4% | 49.8% | 55.1% | 58.9% | 25.5% | 28.2% | 27.4% | 36.3% | 5.34 to 7.45 | < 10 µg/mL
C[C@H]1[C@@H](OCCOc2ccc(/C=C/C(=O)c3cccc(O)c3)cc2)O[C@@H]2O[C@@]3(C)CC[C@H]4[C@H](C)CC[C@@H]1[C@@]24OO3 | 76.5% | 77.7% | 44.1% | 51.1% | 47.6% | 49.5% | 33.6% | 38.3% | 31.1% | 39.3% | 5.34 to 7.45 | < 10 µg/mL
COc1ccc(C(=O)/C=C/c2ccc(OCCO[C@H]3O[C@@H]4O[C@@]5(C)CC[C@H]6[C@H](C)CC[C@@H]([C@H]3C)[C@@]46OO5)cc2)c(OC)c1 | 89.5% | 89.3% | 44.1% | 46.8% | 47.4% | 49.8% | 27.3% | 28.9% | 63.3% | 74.1% | 5.34 to 7.45 | < 10 µg/mL
C[C@H]1[C@@H](OCCOc2ccc(/C=C/C(=O)c3ccc(Cl)cc3)cc2)O[C@@H]2O[C@@]3(C)CC[C@H]4[C@H](C)CC[C@@H]1[C@@]24OO3 | 93.2% | 89.4% | 54.4% | 62.8% | 38.7% | 41.8% | 19.7% | 25.1% | 42.1% | 45.6% | 5.34 to 7.45 | < 10 µg/mL
COc1ccc(/C=C/C(=O)c2ccc(OCCO[C@H]3O[C@@H]4O[C@@]5(C)CC[C@H]6[C@H](C)CC[C@@H]([C@H]3C)[C@@]46OO5)cc2)c(OC)c1OC | 82.9% | 78.7% | 36.2% | 43.1% | 53.3% | 54.2% | 28.1% | 30.1% | 50.8% | 58.5% | 5.34 to 7.45 | < 10 µg/mL
C[C@H]1[C@@H](OCCOc2ccc(/C=C/C(=O)c3ccc(OCCO[C@H]4O[C@@H]5O[C@@]6(C)CC[C@H]7[C@H](C)CC[C@@H]([C@H]4C)[C@@]57OO6)cc3)cc2)O[C@@H]2O[C@@]3(C)CC[C@H]4[C@H](C)CC[C@@H]1[C@@]24OO3 | 87.9% | 85.6% | 45.1% | 49.1% | 44.2% | 47.6% | 40.9% | 47.8% | 45.8% | 49.5% | 5.34 to 7.45 | < 10 µg/mL
